Source: paper PMC10328739 (Small (Weinheim an der Bergstrasse, Germany), 2021)

Legend:
[1] = Screening of micelle elongation; format: physicochemical; conditions: T2 micelles
In short: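 Drug loaded into T2 micelles at polymer/drug w/w 10/0, 10/1, 10/2, 10/4 and 10/8. Particle size and size distribution followed over time by DLS. Polymer concentration (1.25–80 mg mL⁻¹), temperature (4, 25, 37 °C) and NaCl (up to ≈4%) also varied. Each formulation scored as spherical, sphere+worm mix, worm, or precipitate.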

[2] = Maximal drug solubilization in POx micelles; format: physicochemical
[3] = test system: BRCA1-mutant human breast carcinoma xenograft MDA-MB-436; assay: Tumor inhibition, MDA-MB-436 xenograft; format: in vivo, athymic nude mice; conditions: 20 mg kg^−1 IV, twice a week, six injections

Row | Compound | mass fraction of drug that inhibited elongation [1] [%] | maximal solubilization ([2]; in T2 micelles) [mg/mL] | maximal solubilization ([2]; in T3 micelles) [mg/mL] | antitumor activity (tumor growth inhibition) [3]
1 | CC1(C)CCC(c2ccc(Cl)cc2)=C(CN2CCN(c3ccc(C(=O)NS(=O)(=O)c4ccc(N[C@H](CCN5CCOCC5)CSc5ccccc5)c(S(=O)(=O)C(F)(F)F)c4)cc3)CC2)C1 [ABT-263] | ≤ 10 | 4 | 8 | 
2 | O=C(c1cc(Cc2n[nH]c(=O)c3ccccc23)ccc1F)N1CCN(C(=O)C2CC2)CC1 [Olaparib] |  |  |  | neither the blank spherical micelles nor the free olaparib (20 mg kg^−1) displayed inhibition of the tumor growth
3 | CC(=O)O[C@H]1C(=O)[C@@]2(C)[C@H]([C@H](OC(=O)c3ccccc3)[C@]3(O)C[C@H](OC(=O)[C@H](O)[C@@H](NC(=O)c4ccccc4)c4ccccc4)C(C)=C1C3(C)C)[C@]1(OC(C)=O)CO[C@@H]1C[C@@H]2O [Paclitaxel] | ≤ 10 |  |  | 
4 | CS(=O)(=O)c1ccc(C(=O)Nc2ccc(Cl)c(-c3ccccn3)c2)c(Cl)c1 [Vismodegib] | ≤ 10 | 4 | 8 | 
